Test results taken from ChEMBL document CHEMBL2417372, “Design, synthesis, and mechanism of action of 2-(3-hydroxy-5-methoxyphenyl)-6-pyrrolidinylquinolin-4-one as a potent anticancer lead” (Bioorg Med Chem Lett, 2013).

Legend:
SR = test: Cytotoxicity against human SR cells after 48 hrs; type: functional
MDA-MB-231 = test: Cytotoxicity against human MDA-MB-231 cells after 48 hrs; type: functional; conditions: MDA-MB-231, 48 h
MDA-MB-468 = test: Cytotoxicity against human MDA-MB-468 cells after 48 hrs; type: functional; conditions: MDA-MB-468, 48 h
HCT-116 = test: Cytotoxicity against human HCT116 cells after 48 hrs; type: functional; conditions: HCT-116, 48 h
Malme-3M = test: Cytotoxicity against human MALME-3M cells after 48 hrs; type: functional
A498 = test: Cytotoxicity against human A498 cells after 48 hrs; type: functional; conditions: A498, 48 h
[1] = Cytotoxicity against human Hep3B cells after 48 hrs; type: functional, cell-based, Hep 3B2
Procedure, shortened: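 MTT viability assay on log-phase cells at 37 °C, exposed to compound or DMSO vehicle for 48 h. MTT (1 mg/mL in PBS) was then added for 2 h, and absorbance was read at 570 nm with 630 nm correction. IC50 is the concentration giving 50% proliferation inhibition. Cells were cultured in 5% CO2: HL-60 in RPMI-1640 with 10% FBS; Hep3B in DMEM/F12 with 10% FBS; Detroit 551 in DMEM with 10% FBS.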

OVCAR-8 = test: Cytotoxicity against human OVCAR8 cells after 48 hrs; type: functional; conditions: OVCAR-8, 48 h
NCI-H522 [2] = test: Cytotoxicity against human NCI-H522 cells after 48 hrs; type: functional; conditions: NCI-H522, 48 h, read-out: pLC50 (the source's name) (converted)
SW-620 = test: Cytotoxicity against human SW620 cells after 48 hrs; type: functional; conditions: SW-620, 48 h
CCRF-CEM = test: Cytotoxicity against human CCRF-CEM cells after 48 hrs; type: functional
SK-MEL-2 = test: Cytotoxicity against human SK-MEL-2 cells after 48 hrs; type: functional; conditions: SK-MEL-2, 48 h
Procedure, shortened: (§1)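 Tested in the NCI-60 human cancer cell line panel. Results are given as log concentrations: GI50 reduced cell growth to 50% […], TGI caused total growth inhibition, and LC50 killed 50% of the test population.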

ACHN = test: Cytotoxicity against human ACHN cells after 48 hrs; type: functional
SK-MEL-5 = test: Cytotoxicity against human SK-MEL-5 cells after 48 hrs; type: functional; conditions: SK-MEL-5, 48 h
NCI-H460 = test: Cytotoxicity against human NCI-H460 cells after 48 hrs; type: functional, cell-based; conditions: NCI-H460, 48 h
UACC-62 = test: Cytotoxicity against human UACC62 cells after 48 hrs; type: functional; conditions: UACC-62, 48 h
U-251 = test: Cytotoxicity against human U251 cells after 48 hrs; type: functional; conditions: U-251, 48 h
T47D = test: Cytotoxicity against human T47D cells after 48 hrs; type: functional
SNB-75 = test: Cytotoxicity against human SNB75 cells after 48 hrs; type: functional; conditions: SNB-75, 48 h
PC-3 = test: Cytotoxicity against human PC3 cells after 48 hrs; type: functional; conditions: PC-3, 48 h
MDA-MB-435 = test: Cytotoxicity against human MDA-MB-435 cells after 48 hrs; type: functional; conditions: MDA-MB-435, 48 h
K562 = test: Cytotoxicity against human K562 cells after 48 hrs; type: functional; conditions: K562, 48 h
HT-29 = test: Cytotoxicity against human HT-29 cells after 48 hrs; type: functional; conditions: HT-29, 48 h
NCI-H522 [3] = test: Cytotoxicity against human NCI-H522 cells after 48 hrs by MTT assay; type: functional, cell-based; conditions: NCI-H522, 48 h
CAKI-1 = test: Cytotoxicity against human CAKI-1 cells after 48 hrs; type: functional; conditions: CAKI-1, 48 h
RXF 393 = test: Cytotoxicity against human RXF393 cells after 48 hrs; type: functional; conditions: RXF 393, 48 h
IGROV-1 = test: Cytotoxicity against human IGROV1 cells after 48 hrs; type: functional; conditions: IGROV-1, 48 h
SK-MEL-28 = test: Cytotoxicity against human SK-MEL-28 cells after 48 hrs; type: functional; conditions: SK-MEL-28, 48 h
KM12 = test: Cytotoxicity against human KM12 cells after 48 hrs; type: functional; conditions: KM12, 48 h
[4] = Cytotoxicity against human EKVX cells after 48 hrs; type: functional; procedure, shortened: as §1
NCI-H322M = test: Cytotoxicity against human NCI-H322M cells after 48 hrs; type: functional
SK-OV-3 = test: Cytotoxicity against human SKOV3 cells after 48 hrs; type: functional; conditions: SK-OV-3, 48 h
NCI-H226 = test: Cytotoxicity against human NCI-H226 cells after 48 hrs; type: functional; conditions: NCI-H226, 48 h
UO-31 = test: Cytotoxicity against human UO31 cells after 48 hrs; type: functional; conditions: UO-31, 48 h
[5] = Cytotoxicity against human NCI-ADR-RES cells after 48 hrs; type: functional
[6] = read-out: pLC50 (the source's name) (converted)

## COc1cc(O)cc(-c2cc(=O)c3cc(N4CCCC4)ccc3[nH]2)c1
SR
  GI50: < 0.01 µM
SR; [6]
  CC50: > 100 µM
SR; read-out: pTGI
  TGI: > 100 µM
MDA-MB-231
  GI50: 0.0501 µM
MDA-MB-231; [6]
  CC50: > 100 µM
MDA-MB-231; read-out: pTGI
  TGI: > 100 µM
MDA-MB-468
  GI50: 0.263 µM
MDA-MB-468; [6]
  CC50: > 100 µM
MDA-MB-468; read-out: pTGI (converted)
  TGI: 2 µM
HCT-116
  GI50: 0.0355 µM
HCT-116; [6]
  CC50: > 100 µM
HCT-116; read-out: pTGI
  TGI: > 100 µM
Malme-3M
  GI50: 0.0257 µM
Malme-3M; [6]
  CC50: > 100 µM
Malme-3M; read-out: pTGI
  TGI: > 100 µM
A498
  GI50: 4.07 µM
A498; [6]
  CC50: > 100 µM
A498; read-out: pTGI
  TGI: > 100 µM
[1]
  IC50: 0.5 µM
OVCAR-8
  GI50: 0.0389 µM
OVCAR-8; [6]
  CC50: > 100 µM
OVCAR-8; read-out: pTGI (converted)
  TGI: 31.6 µM
NCI-H522 [2]
  CC50: 3.89 µM
SW-620
  GI50: 0.0447 µM
SW-620; [6]
  CC50: > 100 µM
SW-620; read-out: pTGI
  TGI: > 100 µM
CCRF-CEM
  GI50: 0.0324 µM
CCRF-CEM; [6]
  CC50: > 100 µM
CCRF-CEM; read-out: pTGI
  TGI: > 100 µM
SK-MEL-2
  GI50: 0.0282 µM
SK-MEL-2; [6]
  CC50: 87.1 µM
ACHN
  GI50: 0.0776 µM
ACHN; [6]
  CC50: > 100 µM
ACHN; read-out: pTGI
  TGI: > 100 µM
SK-MEL-5
  GI50: 0.0246 µM
SK-MEL-5; [6]
  CC50: 0.49 µM
SK-MEL-5; read-out: pTGI (converted)
  TGI: 0.0661 µM
NCI-H460
  GI50: 0.324 µM
  IC50: 2.12 µM
  LC50: > 100 µM
NCI-H460; read-out: pTGI
  TGI: > 100 µM
UACC-62
  GI50: 0.646 µM
UACC-62; [6]
  CC50: > 100 µM
UACC-62; read-out: pTGI
  TGI: > 100 µM
U-251
  GI50: 0.0468 µM
U-251; [6]
  CC50: 87.1 µM
U-251; read-out: pTGI (converted)
  TGI: 14.5 µM
T47D
  GI50: > 100 µM
T47D; [6]
  CC50: > 100 µM
T47D; read-out: pTGI
  TGI: > 100 µM
SNB-75
  GI50: 0.0347 µM
SNB-75; [6]
  CC50: 77.6 µM
SNB-75; read-out: pTGI (converted)
  TGI: 13.2 µM
PC-3
  GI50: 0.0977 µM
PC-3; [6]
  CC50: > 100 µM
PC-3; read-out: pTGI
  TGI: > 100 µM
MDA-MB-435
  GI50: 0.01 µM
MDA-MB-435; read-out: pTGI (converted)
  TGI: 0.0295 µM
K562
  GI50: 0.0234 µM
K562; [6]
  CC50: > 100 µM
K562; read-out: pTGI
  TGI: > 100 µM
HT-29
  GI50: 0.0759 µM
HT-29; [6]
  CC50: > 100 µM
HT-29; read-out: pTGI
  TGI: > 100 µM
NCI-H522 [3]
  IC50: 0.0423 µM
CAKI-1
  GI50: 0.0832 µM
CAKI-1; [6]
  CC50: > 100 µM
CAKI-1; read-out: pTGI
  TGI: > 100 µM
RXF 393
  GI50: 0.0407 µM
RXF 393; [6]
  CC50: > 100 µM
RXF 393; read-out: pTGI (converted)
  TGI: 24 µM
IGROV-1
  GI50: 0.363 µM
IGROV-1; [6]
  CC50: > 100 µM
IGROV-1; read-out: pTGI
  TGI: > 100 µM
SK-MEL-28
  GI50: 0.0741 µM
SK-MEL-28; [6]
  CC50: > 100 µM
SK-MEL-28; read-out: pTGI
  TGI: > 100 µM
KM12
  GI50: 0.0347 µM
KM12; [6]
  CC50: > 100 µM
KM12; read-out: pTGI
  TGI: > 100 µM
[4]; [6]
  CC50: > 100 µM
[4]; read-out: pTGI
  TGI: > 100 µM
NCI-H322M
  GI50: 0.0724 µM
NCI-H322M; [6]
  CC50: > 100 µM
NCI-H322M; read-out: pTGI
  TGI: > 100 µM
SK-OV-3
  GI50: 0.0234 µM
SK-OV-3; [6]
  CC50: > 100 µM
SK-OV-3; read-out: pTGI (converted)
  TGI: 25.1 µM
NCI-H226
  GI50: > 100 µM
NCI-H226; [6]
  CC50: > 100 µM
NCI-H226; read-out: pTGI
  TGI: > 100 µM
UO-31
  GI50: 0.182 µM
UO-31; [6]
  CC50: > 100 µM
UO-31; read-out: pTGI
  TGI: > 100 µM
[5]
  GI50: 0.0617 µM
[5]; [6]
  CC50: > 100 µM
[5]; read-out: pTGI (converted)
  TGI: 0.513 µM
